{"source": "paper PMC9516696", "about": "(RSC Advances, 2022)", "key": {"[1]": {"system": "HEK293T cell line (human embryonic kidney)", "assay": "MTT cytotoxicity assay, HEK293T", "type": "cell-based", "conditions": "24 h", "method_in_brief": "(§1)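 Cells (1 × 10^4 per well in 0.2 mL medium) were exposed to test compounds, pre-dissolved in DMSO, at 0.01–1 mM for 24 h. Compounds were then washed out with three PBS washes, and MTT was read at once. Five replicates per concentration, each repeated at least three times; IC50 given as mean + SD. MCF7, A549 and HaCaT were grown in DMEM with 10% FBS and 1% streptomycin/penicillin. DU-145 and HEK293T were grown in MEM with 10% FBS. All cultures were kept at 37 °C, 5% CO2.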"}, "[2]": {"system": "HaCat (human keratinocyte)", "assay": "MTT cytotoxicity assay, HaCat", "type": "cell-based", "conditions": "24 h", "method_in_brief": "as §1"}, "[3]": {"system": "MCF7 cell line (human breast adenocarcinoma)", "assay": "MTT cytotoxicity assay, MCF7", "type": "cell-based", "method_in_brief": "as §1"}, "[4]": {"system": "DU-145 cell line (human prostate carcinoma)", "assay": "MTT cytotoxicity assay, DU-145", "type": "cell-based", "method_in_brief": "as §1"}, "[5]": {"system": "A549 cell line (human lung adenocarcinoma)", "assay": "MTT cytotoxicity assay, A549", "type": "cell-based", "method_in_brief": "as §1"}, "DU-145 cells [6]": {"system": "DU-145 cells", "assay": "ROS generation, H2DCF-DA assay", "type": "cell-based, human", "conditions": "DU-145, 24, 48 and 72 h, c = 1 μM", "method_in_brief": "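DU-145 prostate carcinoma cells grown in MEM with 10% FBS at 37 °C, 5% CO2, seeded in 96-well plates. Cells were exposed continuously to test compound (copper complexes or free ligands), then loaded with the H2DCF-DA probe. ROS was read by fluorescence, with work done in darkness. Signal was related to an untreated negative control and an extra-H2O2 positive control.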"}, "DU-145 cells [7]": {"system": "DU-145 cells", "assay": "Mitochondrial membrane potential, JC-10 assay", "type": "cell-based, human", "conditions": "DU-145, compounds at IC50, 24 h, JC-10 emission ratio 570 nm/530 nm", "method_in_brief": "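DU-145 cells were seeded at 1 × 10^4 per 0.2 mL. After 24 h the medium was replaced with test compound solutions, gentamicin (0.5 mg mL−1, positive control) or ciprofloxacin (10 μg mL−1, negative control), then incubated 24 h at 37 °C, 5% CO2. Cells were PBS-washed twice and loaded with JC-10 for 1 h. Emission read at λex 540/λem 570 nm and λex 485/λem 530 nm; red/green ratio reported as mean + SD.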"}, "[8]": {"assay": "Stability in DMSO solution by FT-IR", "type": "physicochemical", "conditions": "2% solution in DMSO, 0-96 h, qualitative", "method_in_brief": "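ATR FT-IR of 2% solutions of the complexes in DMSO, one drop on the diamond plate, recorded at 1, 24, 48, 72 and 96 h. Settings: 2 cm−1 resolution, 128 scans, 4000–400 and 600–100 cm−1, room temperature. Solution spectra were compared with the solid-state spectra; qualitative only.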"}, "Stability in DMSO/H2O": {"assay": "Stability in DMSO/H2O", "type": "physicochemical", "method_in_brief": "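UV-Vis spectra of the complexes in DMSO/H2O (9:1, v/v) at room temperature, recorded right after dissolving and at 48 and 96 h. Full range recorded at 10−6 M; d–d bands recorded at 10−4 M.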"}, "[9]": {"system": "HEK293T and HaCat normal cell lines", "assay": "Cytotoxicity toward normal cell lines, stated in words", "type": "cell-based, human", "method_in_brief": "as §1"}, "[10]": {"conditions": "HEK293T, non-cancerous cell line, MTT"}, "[11]": {"conditions": "HaCat, non-cancerous cell line, MTT"}, "[12]": {"conditions": "MCF7, cancer cell line, 24 h, MTT"}, "[13]": {"conditions": "DU145, cancer cell line, 24 h, MTT"}, "[14]": {"conditions": "A549, cancer cell line, 24 h, MTT"}}, "note": "Entries after “also recorded” stand apart in the source; their conditions may differ."}
{"compound": "CCc1ccccn1", "note": "[2-Ethylpyridine, 2-ethylpyridine]", "values": [{"measurement": "IC50", "setting": "[1]; Homo sapiens, HEK-293T", "value": "> 1000", "unit": "µM"}, {"measurement": "IC50", "setting": "[2]; Homo sapiens, HaCaT", "value": "> 1000", "unit": "µM"}, {"measurement": "IC50", "setting": "[3]; Homo sapiens, MCF7, 24 h", "value": "> 1000", "unit": "µM"}, {"measurement": "IC50", "setting": "[4]; Homo sapiens, DU-145, 24 h", "value": "> 1000", "unit": "µM"}, {"measurement": "IC50", "setting": "[5]; Homo sapiens, A549, 24 h", "value": "> 1000", "unit": "µM"}, {"measurement": "ROS generation compared to negative control (order)", "setting": "DU-145 cells [6]", "value": "complex 1 > complex 3 > 2-pyridineethanol > 2-ethylpyridyne"}, {"measurement": "Reduction of mitochondrial membrane potential", "setting": "DU-145 cells [7]", "value": "most significantly reduced"}]}
{"compound": "OCCc1ccccn1", "note": "[2-Pyridineethanol, 2-pyridineethanol]", "values": [{"measurement": "IC50", "setting": "[1]; Homo sapiens, HEK-293T", "value": "> 1000", "unit": "µM"}, {"measurement": "IC50", "setting": "[2]; Homo sapiens, HaCaT", "value": "> 1000", "unit": "µM"}, {"measurement": "IC50", "setting": "[3]; Homo sapiens, MCF7, 24 h", "value": "> 1000", "unit": "µM"}, {"measurement": "IC50", "setting": "[4]; Homo sapiens, DU-145, 24 h", "value": "> 1000", "unit": "µM"}, {"measurement": "IC50", "setting": "[5]; Homo sapiens, A549, 24 h", "value": "> 1000", "unit": "µM"}, {"measurement": "ROS generation compared to negative control (order)", "setting": "DU-145 cells [6]", "value": "complex 1 > complex 3 > 2-pyridineethanol > 2-ethylpyridyne"}, {"measurement": "Reduction of mitochondrial membrane potential", "setting": "DU-145 cells [7]", "value": "most significantly reduced"}]}
{"compound": "OCc1ccccn1", "note": "[2-Pyridinemethanol, 2-pyridinemethanol]", "values": [{"measurement": "IC50", "setting": "[1]; Homo sapiens, HEK-293T", "value": "> 1000", "unit": "µM"}, {"measurement": "IC50", "setting": "[2]; Homo sapiens, HaCaT", "value": "> 1000", "unit": "µM"}, {"measurement": "IC50", "setting": "[3]; Homo sapiens, MCF7, 24 h", "value": "> 1000", "unit": "µM"}, {"measurement": "IC50", "setting": "[4]; Homo sapiens, DU-145, 24 h", "value": "> 1000", "unit": "µM"}, {"measurement": "IC50", "setting": "[5]; Homo sapiens, A549, 24 h", "value": "> 1000", "unit": "µM"}]}
{"compound": "N.N.[Cl][Pt][Cl]", "note": "[Cisplatin, cisplatin, reference compound]", "values": [{"measurement": "IC50", "setting": "[1]; [10]", "value": "21 ± 1.8", "unit": "µM"}, {"measurement": "IC50", "setting": "[2]; [11]", "value": "13.3 ± 1.1", "unit": "µM"}, {"measurement": "IC50", "setting": "[3]; [12]", "value": "50.9 ± 2.6", "unit": "µM"}, {"measurement": "IC50", "setting": "[4]; [13]", "value": "98.3 ± 1.3", "unit": "µM"}, {"measurement": "IC50", "setting": "[5]; [14]", "value": "57 ± 1.3", "unit": "µM"}]}
{"compound": "[Cu4OCl6(etpy)4] [Complex 2]", "values": [{"measurement": "IC50", "setting": "[1]; [10]", "value": "> 1000", "unit": "µM"}, {"measurement": "IC50", "setting": "[2]; [11]", "value": "> 1000", "unit": "µM"}, {"measurement": "IC50", "setting": "[3]; [12]", "value": "> 1000", "unit": "µM"}, {"measurement": "IC50", "setting": "[4]; [13]", "value": "> 1000", "unit": "µM"}, {"measurement": "Activity toward DU-145 cancer cells", "setting": "[4]", "value": "inactive"}, {"measurement": "IC50", "setting": "[5]; [14]", "value": "> 1000", "unit": "µM"}, {"measurement": "Stability in DMSO solution", "setting": "[8]", "value": "turns into complex 1"}, {"measurement": "Stability in DMSO/H2O solution", "setting": "Stability in DMSO/H2O; DMSO/H2O 9:1 v/v, room temperature, 0 min, 48 h and 96 h, UV-Vis", "value": "turns into complex 1"}, {"measurement": "Structure after dissolving in biological medium", "setting": "Stability in DMSO/H2O; biological medium, confirmed by UV-Vis and FT-IR", "value": "adopts the same structure as compound 1"}]}
{"compound": "trans-[CuCl2(etpy)2] [Complex 1]", "values": [{"measurement": "IC50", "setting": "[1]; [10]", "value": "> 1000", "unit": "µM"}, {"measurement": "IC50", "setting": "[2]; [11]", "value": "> 1000", "unit": "µM"}, {"measurement": "IC50", "setting": "[3]; [12]", "value": "> 1000", "unit": "µM"}, {"measurement": "IC50", "setting": "[4]; [13]", "value": "> 1000", "unit": "µM"}, {"measurement": "Activity toward DU-145 cancer cells", "setting": "[4]", "value": "inactive"}, {"measurement": "IC50", "setting": "[5]; [14]", "value": "> 1000", "unit": "µM"}, {"measurement": "Toxicity towards normal (healthy) cells", "setting": "[9]", "value": "did not exhibit toxicity; also recorded: nontoxic"}, {"measurement": "ROS generation compared to negative control (order)", "setting": "DU-145 cells [6]", "value": "complex 1 > complex 3 > 2-pyridineethanol > 2-ethylpyridyne"}, {"measurement": "Reduction of mitochondrial membrane potential", "setting": "DU-145 cells [7]", "value": "least effect"}]}
